Active and inactive are the calls of the source. The calls are words filed in the database; no cut-off is given here.
Key:
[1] = biological target: T1, Nuclear receptor subfamily 1 group I member 2 (Homo sapiens, UniProt O75469); test: Agonist activity at human PXR in human HepG2 cells co-expressing luciferase gene under control of CYP3A4 promoter assessed as transcriptional activation at 30 uM incubated for 24 hrs by luminescence based analysis; type: cell-based; conditions: hepg2, 24 h
T1 sequence (O75469 whole entry): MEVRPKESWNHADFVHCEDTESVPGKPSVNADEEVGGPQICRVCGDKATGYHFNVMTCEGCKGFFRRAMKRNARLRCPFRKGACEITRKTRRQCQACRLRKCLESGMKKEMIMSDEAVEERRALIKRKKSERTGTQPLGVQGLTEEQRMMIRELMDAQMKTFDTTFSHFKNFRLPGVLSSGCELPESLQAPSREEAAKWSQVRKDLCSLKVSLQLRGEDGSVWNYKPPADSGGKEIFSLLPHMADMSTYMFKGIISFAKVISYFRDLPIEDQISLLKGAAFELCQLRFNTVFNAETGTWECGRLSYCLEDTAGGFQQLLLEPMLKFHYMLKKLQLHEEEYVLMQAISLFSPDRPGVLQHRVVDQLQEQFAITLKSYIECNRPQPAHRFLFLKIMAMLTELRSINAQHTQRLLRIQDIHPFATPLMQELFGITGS

[2] = biological target: T2, PXR (NR1I2) ligand binding domain (Homo sapiens, UniProt O75469); test: Inhibition of BODIPY FL vindoline binding to recombinant human GST-tagged PXR LBD (111 to 434 residues) expressed in baculovirus infected insect cells at 10 uM incubated for 1 mins under shaking condition followed by 60 mins under dark condition by TR-FRET assay relative to control; conditions: probe BODIPY FL vindoline, time 61 min
T2 sequence (O75469 whole entry): T1 sequence (O75469 whole entry)

PXR (NR1I2) [3] = biological target: T3, PXR (NR1I2) (Homo sapiens, UniProt O75469); test: Inverse agonist activity at human PXR in human HepG2 cells co-expressing luciferase gene under control of CYP3A4 promoter assessed as inhibition in receptor basal activity at 10 uM incubated for 24 hrs by luminescence based analysis relative to control; type: cell-based
T3 sequence (O75469 whole entry): T1 sequence (O75469 whole entry)

[4] = biological target: T1, Nuclear receptor subfamily 1 group I member 2; test: Antagonist activity at human PXR in human HepG2 cells co-expressing luciferase gene under control of CYP3A4 promoter assessed as inhibition in rifampicin-induced receptor activation at 30 uM incubated for 24 hrs by luminescence based analysis; type: cell-based; conditions: hepg2, 24 h
[5] = biological target: T1, Nuclear receptor subfamily 1 group I member 2; test: Agonist activity at human PXR in human HepG2 cells co-expressing luciferase gene under control of CYP3A4 promoter assessed as transcriptional activation incubated for 24 hrs by luminescence based analysis
[6] = biological target: T1, Nuclear receptor subfamily 1 group I member 2; test: Agonist activity at human PXR in human HepG2 cells co-expressing luciferase gene under control of CYP3A4 promoter assessed as transcriptional activation at 10 uM incubated for 24 hrs by luminescence based analysis relative to control
[7] = biological target: T1, Nuclear receptor subfamily 1 group I member 2; test: Inverse agonist activity at human PXR in human HepG2 cells co-expressing luciferase gene under control of CYP3A4 promoter assessed as inhibition in receptor basal activity at 30 uM incubated for 24 hrs by luminescence based analysis; conditions: hepg2, 24 h
[8] = biological target: T1, Nuclear receptor subfamily 1 group I member 2; test: Inhibition of BODIPY FL vindoline binding to recombinant human GST-tagged PXR LBD (111 to 434 residues) expressed in baculovirus infected insect cells incubated for 1 mins under shaking condition followed by 60 mins under dark condition by TR-FRET assay; conditions: for inhibition (INH): human, 1.017 h, time 61 min
PXR (NR1I2) [9] = biological target: T3, PXR (NR1I2); test: Antagonist activity at human PXR in human HepG2 cells co-expressing luciferase gene under control of CYP3A4 promoter assessed as inhibition in rifampicin-induced receptor activation at 10 uM incubated for 24 hrs by luminescence based analysis relative to control; type: cell-based
[10] = biological target: T1, Nuclear receptor subfamily 1 group I member 2; test: Inverse agonist activity at human PXR in human HepG2 cells co-expressing luciferase gene under control of CYP3A4 promoter assessed as inhibition of receptor basal activity incubated for 24 hrs by luminescence based analysis; type: cell-based
[11] = biological target: T4, Nuclear receptor subfamily 1 group I member 2 (Mus musculus, UniProt O54915); test: Effect on mouse PXR activity by luciferase reporter assay
T4 sequence (O54915 whole entry): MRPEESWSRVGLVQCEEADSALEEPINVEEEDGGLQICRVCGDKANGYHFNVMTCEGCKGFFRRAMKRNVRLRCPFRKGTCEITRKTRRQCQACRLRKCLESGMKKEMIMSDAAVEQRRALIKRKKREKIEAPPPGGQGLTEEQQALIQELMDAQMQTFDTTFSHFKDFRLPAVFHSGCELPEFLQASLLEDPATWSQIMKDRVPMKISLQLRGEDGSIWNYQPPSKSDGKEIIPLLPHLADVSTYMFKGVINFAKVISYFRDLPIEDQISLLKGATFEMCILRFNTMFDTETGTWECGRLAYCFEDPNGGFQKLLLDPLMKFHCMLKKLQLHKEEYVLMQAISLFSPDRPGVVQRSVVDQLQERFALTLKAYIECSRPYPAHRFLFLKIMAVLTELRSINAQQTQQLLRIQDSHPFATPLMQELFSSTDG
In short: (§1)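 Run in agonistic mode (compound alone) or antagonistic mode (compound plus an agonist). Each concentration tested in quadruplicate, at least three times. % activation or % inhibition plotted against concentration, with EC50 or IC50 derived from a sigmoidal dose–response fit.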

[12] = biological target: T5, Vitamin D3 receptor (Homo sapiens) (UniProt P11473); test: Effect on VDR activity in GeneBLAzer VDR-UAS-bla HEK 293T cells by fluorescence based analysis; type: cell-based; in short: as §1
T5 sequence (whole entry): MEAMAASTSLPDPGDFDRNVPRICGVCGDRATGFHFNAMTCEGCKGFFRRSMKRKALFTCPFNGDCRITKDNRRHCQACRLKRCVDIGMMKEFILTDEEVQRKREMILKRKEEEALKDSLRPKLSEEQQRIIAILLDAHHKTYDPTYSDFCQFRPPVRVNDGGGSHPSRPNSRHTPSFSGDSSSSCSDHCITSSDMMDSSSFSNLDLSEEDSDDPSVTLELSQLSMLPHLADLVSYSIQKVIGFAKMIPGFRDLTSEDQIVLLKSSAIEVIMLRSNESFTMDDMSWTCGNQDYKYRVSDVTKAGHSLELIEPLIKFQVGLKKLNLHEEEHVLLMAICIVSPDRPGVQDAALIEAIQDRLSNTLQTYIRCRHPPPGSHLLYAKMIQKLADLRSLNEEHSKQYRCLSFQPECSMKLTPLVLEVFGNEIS

[13] = biological target: T6, Oxysterols receptor LXR-alpha (Homo sapiens) (UniProt Q13133); test: Effect on LXRalpha activity in GeneBLAzer LXRalpha-UAS-bla HEK 293T cells by fluorescence based analysis; type: cell-based; in short: as §1
T6 sequence (whole entry): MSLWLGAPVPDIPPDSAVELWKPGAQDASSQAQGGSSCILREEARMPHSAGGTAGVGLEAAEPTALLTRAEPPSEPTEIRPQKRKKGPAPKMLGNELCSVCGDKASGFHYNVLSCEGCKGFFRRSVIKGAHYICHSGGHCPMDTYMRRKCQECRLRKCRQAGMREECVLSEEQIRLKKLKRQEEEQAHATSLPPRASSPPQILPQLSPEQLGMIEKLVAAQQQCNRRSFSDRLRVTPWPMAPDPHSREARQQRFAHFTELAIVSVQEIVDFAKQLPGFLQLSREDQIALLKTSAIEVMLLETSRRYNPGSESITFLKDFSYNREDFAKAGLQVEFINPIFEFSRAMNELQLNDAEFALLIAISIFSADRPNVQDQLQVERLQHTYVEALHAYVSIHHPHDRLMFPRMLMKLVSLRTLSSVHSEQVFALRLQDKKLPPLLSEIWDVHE

[14] = Cytotoxicity against […] Hepa1-6 cells assessed as reduction in cell viability measured after 24 to 72 hrs by celltiter-glo luminescent cell viability assay; type: toxicity, cell-based; conditions: time 24-72 hrs
In short: (§2)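 Cells seeded at 2,500 per well for 1-day or 5,000 per well for 3-day exposure. Viability read by CellTiter-Glo luminescence. Staurosporine (56 μM) set as 100% cytotoxicity. Each concentration run in quadruplicate, at least three times. % cytotoxicity plotted and fitted to a sigmoidal dose–response curve. Means and SDs from three independent experiments.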

HepG2 [15] = test: Cytotoxicity against human HepG2 cells assessed as reduction in cell viability measured after 24 to 72 hrs by celltiter-glo luminescent cell viability assay; type: toxicity, cell-based; conditions: time 24-72 hrs; in short: as §2
HEK-293T = test: Cytotoxicity against HEK293T cells assessed as reduction in cell viability measured after 24 to 72 hrs by celltiter-glo luminescent cell viability assay; type: toxicity, cell-based; conditions: human, time 24-72 hrs; in short: as §2
[16] = biological target: T7, Bile acid receptor (Homo sapiens) (UniProt Q96RI1); test: Effect on FXR activity in GeneBLAzer FXR-UAS-bla HEK 293T cells by fluorescence based analysis; type: cell-based; in short: as §1
T7 sequence (whole entry): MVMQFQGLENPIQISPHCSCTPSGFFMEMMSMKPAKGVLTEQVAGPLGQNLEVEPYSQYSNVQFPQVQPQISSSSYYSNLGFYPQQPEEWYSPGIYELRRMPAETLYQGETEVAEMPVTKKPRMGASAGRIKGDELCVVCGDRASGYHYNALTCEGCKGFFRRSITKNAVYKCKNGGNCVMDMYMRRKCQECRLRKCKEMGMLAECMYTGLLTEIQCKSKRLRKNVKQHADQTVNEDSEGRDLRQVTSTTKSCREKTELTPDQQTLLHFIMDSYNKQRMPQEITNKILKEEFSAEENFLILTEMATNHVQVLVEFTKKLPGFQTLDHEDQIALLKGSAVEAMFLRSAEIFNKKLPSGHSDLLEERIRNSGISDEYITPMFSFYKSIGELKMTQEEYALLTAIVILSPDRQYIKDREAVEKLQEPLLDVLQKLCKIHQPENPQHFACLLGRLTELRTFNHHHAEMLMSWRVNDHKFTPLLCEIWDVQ

HepG2 [17] = test: Effect on CAR activity in human HepG2 cells co-expressing luciferase gene under control of CYP3A4 promoter by luciferase reporter assay; type: cell-based
HepaRG = test: Cytotoxicity against human HepaRG cells assessed as reduction in cell viability measured after 24 to 72 hrs by celltiter-glo luminescent cell viability assay; type: toxicity, cell-based; conditions: time 24-72 hrs; in short: as §2

SMILES: COc1ccc(OC)c(-n2nnc(C(=O)Nc3cccc(N4CCCCC4)c3)c2C)c1
- Activity [1]: Not Active
- inhibition at 1.017 h, 10 µM [2]: 50%
- inhibition at 24 h, 10 µM (PXR (NR1I2) [3]): 36%
- inhibition (INH) [4]: Not Active

SMILES: COc1ccc(OC)c(-n2nnc(C(=O)Nc3ccccc3)c2C)c1
- EC50 [5]: 25000 nM
- activity at 24 h, 10 µM [6]: 33%
- INH [7]: Not Active
- inhibition (INH) [4]: Not Active
- inhibition (INH) [8]: Not Active

SMILES: COc1ccc(OC)c(-n2nnc(C(=O)Nc3cc(N(C)C)cc(C(C)(C)C)c3)c2C)c1
- Activity [1]: Not Active
- inhibition at 24 h, 10 µM (PXR (NR1I2) [9]): 110%

SMILES: COc1ccc(OC)c(-n2nnc(C(=O)Nc3cc(C(C)(C)C)ccc3OCCN3CCOCC3)c2C)c1
- Activity [1]: Not Active
- IC50 [10]: 1400 nM
- inhibition at 1.017 h, 10 µM [2]: 68%
- inhibition at 24 h, 10 µM (PXR (NR1I2) [3]): 81%

SMILES: CCC[C@H](C)Oc1ccc(C(C)(C)C)cc1NC(=O)c1nnn(-c2cc(C)ccc2OC)c1C
- Activity [11]: Not Active
- Activity [1]: Not Active
- inhibition at 1.017 h, 10 µM [2]: 90%
- INH [7]: Not Active
- Activity [12]: inactive
- Activity [13]: inactive
- Activity [14]: Non-Toxic
- Activity (HepG2 [15]): Non-Toxic
- Activity (HEK-293T): Non-Toxic
- Activity [16]: inactive
- IC50 [8]: 4 nM
- Activity (HepG2 [17]): inactive
- Activity (HepaRG): Non-Toxic

SMILES: CCC[C@@H](C)Oc1ccc(C(C)(C)C)cc1NC(=O)c1nnn(-c2cc(C)ccc2OC)c1C
- EC50 [5]: 8.1 nM
- INH [7]: Not Active
- IC50 [8]: 11 nM

SMILES: CCC[C@@H](C)Oc1ccc(C(C)(C)C)cc1NC(=O)c1nnn(-c2cc(OC)ccc2OC)c1C
- Activity [1]: Not Active
- inhibition at 1.017 h, 10 µM [2]: 81%
- inhibition at 24 h, 10 µM (PXR (NR1I2) [3]): 91%

SMILES: CCCCN(CCCC)c1cc(NC(=O)c2nnn(-c3cc(OC)ccc3OC)c2C)cc(C(C)(C)C)c1
- Activity [1]: Not Active
- inhibition at 24 h, 10 µM (PXR (NR1I2) [9]): 82%

SMILES: CCCCOc1ccc(NC(=O)c2nnn(-c3cc(OC)ccc3OC)c2C)cc1C(C)(C)C
- inhibition at 24 h, 10 µM (PXR (NR1I2) [3]): 73%
- inhibition (INH) [8]: Not Active

— ChEMBL document CHEMBL5236619, “Design and Optimization of 1H-1,2,3-Triazole-4-carboxamides as Novel, Potent, and Selective Inverse Agonists and Antagonists of PXR” (J Med Chem, 2022)
